Laboratory results published in ChEMBL document CHEMBL5678799 (Biochem J, 2009).
Active and inactive are the calls of the source. No cut-off for these calls is given here.

Key:
MEF = test: Inhibition of mTORC2 in serum starved sin1 knockout MEF cells assessed as reduction IGF1-stimulated AKT phosphorylation at Thr308 residue at 100 to 1000 nM incubated for 20 mins by immunoblot analysis; type: cell-based; details: Mus musculus, dose 100-1000 nM
In short: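 Serum withdrawn 16 h. Inhibitor or vehicle given 30 min before stimulation with 50 ng/ml IGF-1 for 20 min. Lysed in Tris lysis buffer and immunoblotted for Akt Thr308 phosphorylation with ECL detection. Applies to HEK-293 and to wild-type, Rictor, Sin1 or mLST8 knockout MEFs. Three independent experiments.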

[1] = target: Ephrin type-B receptor 3 (Homo sapiens) (UniProt P54753); test: Inhibition of recombinant human N-terminal His6-tagged EPHB3 (561 to 998 residues) expressed in Escherichia coli assessed as remaining activity at 10 uM using Poly(Glu, Tyr) as substrate incubated for 30 mins in presence of [gamma-33P]ATP by filter binding method relative to control
In short: (§1)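 Panel assays were run for 30 min at 21 °C, within the linear range for time and enzyme. […] Results are percent activity remaining relative to compound-free control, averaged from triplicate ± S.D.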

mTORC1 (Homo sapiens) [2] = target: T1, mTORC1 (Homo sapiens) (UniProt P42345+Q8N122+Q9BVC4); details: HEK293, dose 30-1000 nM, time 30.0 min
[3] = target: Serine/threonine-protein kinase PAK 5 (Homo sapiens) (UniProt Q9P286); test: Inhibition of recombinant human N-terminal GST-tagged PAK5 (2 to 719 residues) expressed in Escherichia coli assessed as remaining activity at 10 uM using RRRLSFAEPG as substrate incubated for 30 mins in presence of [gamma-33P]ATP by filter binding method relative to control; in short: as §1
[4] = target: Serine/threonine-protein kinase pim-2 (Homo sapiens) (UniProt Q9P1W9); test: Inhibition of recombinant human N-terminal GST-tagged PIM2 (2 to 334 residues) expressed in Escherichia coli assessed as remaining activity at 10 uM using RSRHSSYPAGT as substrate incubated for 30 mins in presence of [gamma-33P]ATP by filter binding method relative to control
In short: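 Radiometric kinase panel run robotically at room temperature (21 °C) for 30 min, linear in time and enzyme. […] Activity is expressed as percent of control without compound, from triplicate determinations ± S.D.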

[5] = target: Sphingosine kinase 2 (Homo sapiens) (UniProt Q9NRA0); test: Inhibition of SPHK2 (unknown origin) assessed as remaining activity at 1 uM using sphingosine as substrate incubated for 30 mins in presence of ATP relative to control
In short: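 SPHK2 reaction: 10 μM sphingosine, 1 μM ATP, 50 mM Tris/HCl pH 7.5, 200 mM KCl, 5 mM MgCl2, 1 mM EGTA, 1 mM DTT, 30 min at room temperature. Kinase-Glo Plus luminescence read-out. Percentage of control activity, triplicate.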

[6] = target: Vascular endothelial growth factor receptor 1 (Homo sapiens) (UniProt P17948); test: Inhibition of recombinant human N-terminal GST-tagged VEGFR1 (784 to 1338 residues) expressed in baculovirus infected Sf21 cells assessed as remaining activity at 1 uM using KKKSPGEYVNIEFG as substrate incubated for 30 mins in presence of [gamma-33P]ATP by filter binding assay relative to control; in short: as §1
[7] = target: Maternal embryonic leucine zipper kinase (Homo sapiens) (UniProt Q14680); test: Inhibition of recombinant human N-terminal GST/C-terminal His6-tagged MELK (2 to 651 residues) expressed in Escherichia coli assessed as remaining activity at 10 uM using KKLNRTLSFAEPG as substrate incubated for 30 mins in presence of [gamma-33P]ATP by filter binding method relative to control
In short: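 Incubation was 30 min at room temperature (21 °C) under conditions linear with time and enzyme amount. Activity is reported as percent of control lacking compound, triplicate mean ± S.D.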

[8] = target: Serine/threonine-protein kinase PAK 5 (Homo sapiens) (UniProt Q9P286); test: Inhibition of recombinant human N-terminal GST-tagged PAK5 (2 to 719 residues) expressed in Escherichia coli assessed as remaining activity at 1 uM using RRRLSFAEPG as substrate incubated for 30 mins in presence of [gamma-33P]ATP by filter binding method relative to control; in short: as §1
[9] = target: Casein kinase I isoform delta (Homo sapiens) (UniProt P48730); test: Inhibition of recombinant human N-terminal GST-tagged CK1delta (1 to 415 residues) expressed in Escherichia coli assessed as remaining activity at 1 uM using RRKDLHDDEEDEAMSITA as substrate incubated for 30 mins in presence of [gamma-33P]ATP by filter binding method relative to control
In short: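 Robotic radiometric panel assay, 30 min at room temperature (21 °C), with 10 mM magnesium acetate. […] Compound at 1 or 10 µM. Residual activity expressed relative to compound-free control; triplicate average ± S.D.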

[10] = target: Protein kinase C zeta type (Homo sapiens) (UniProt Q05513); test: Inhibition of recombinant human N-terminal His6-tagged PKCzeta (2 to 592 residues) expressed in baculovirus infected Sf21 cells assessed as remaining activity at 1 uM using ERMRPRKRQGSVRRV as substrate incubated for 30 mins in presence of [gamma-33P]ATP by filter binding method relative to control
HEK293 = test: Inhibition of PI3K in serum starved HEK293 cells expressing GST-tagged-AKT1 S473D mutant assessed as reduction in IGF1-stimulated AKT1 phosphorylation at Thr308 residue at 100 to 1000 nM incubated for 20 mins by immunoblot analysis; type: cell-based; details: Homo sapiens, dose 100-1000 nM
In short: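 HEK-293 cells transfected with wild-type or S473D GST–Akt1. At 24 h, serum-starved 16 h, pretreated 30 min with inhibitor, then stimulated with IGF-1 for 20 min. Lysates immunoblotted for Thr308 phosphorylation. Three separate experiments.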

mTORC2 (Homo sapiens) [11] = target: T2, mTORC2 (Homo sapiens) (UniProt P42345+Q6R327+Q9BVC4+Q9BPZ7); details: HEK293, dose 30-1000 nM, time 30.0 min
mTORC2 (Homo sapiens) [12] = target: T2, mTORC2 (Homo sapiens); details: HEK293, dose 30-100 nM, time 30.0 min
mTORC1 (Homo sapiens) [13] = target: T1, mTORC1 (Homo sapiens); details: HEK293, dose 30-1000 nM, time 30.0 min; remark: listed apart in the source
mTORC2 (Homo sapiens) [14] = target: T2, mTORC2 (Homo sapiens); details: HEK293, dose 30-1000 nM, time 30.0 min; remark: listed apart in the source
[15] = target: cAMP-dependent protein kinase catalytic subunit alpha (Homo sapiens) (UniProt P17612); test: Inhibition of recombinant human N-terminal GST-tagged PKAalpha (2 to 351 residues) expressed in Escherichia coli assessed as remaining activity at 10 uM using Kemptide as substrate incubated for 30 mins in presence of [gamma-33P]ATP by filter binding method relative to control; in short: as §1

Sequence of Serine/threonine-protein kinase PAK 5 (Homo sapiens) (Q9P286 whole entry, looked up, the tested form may be a part, canonical isoform): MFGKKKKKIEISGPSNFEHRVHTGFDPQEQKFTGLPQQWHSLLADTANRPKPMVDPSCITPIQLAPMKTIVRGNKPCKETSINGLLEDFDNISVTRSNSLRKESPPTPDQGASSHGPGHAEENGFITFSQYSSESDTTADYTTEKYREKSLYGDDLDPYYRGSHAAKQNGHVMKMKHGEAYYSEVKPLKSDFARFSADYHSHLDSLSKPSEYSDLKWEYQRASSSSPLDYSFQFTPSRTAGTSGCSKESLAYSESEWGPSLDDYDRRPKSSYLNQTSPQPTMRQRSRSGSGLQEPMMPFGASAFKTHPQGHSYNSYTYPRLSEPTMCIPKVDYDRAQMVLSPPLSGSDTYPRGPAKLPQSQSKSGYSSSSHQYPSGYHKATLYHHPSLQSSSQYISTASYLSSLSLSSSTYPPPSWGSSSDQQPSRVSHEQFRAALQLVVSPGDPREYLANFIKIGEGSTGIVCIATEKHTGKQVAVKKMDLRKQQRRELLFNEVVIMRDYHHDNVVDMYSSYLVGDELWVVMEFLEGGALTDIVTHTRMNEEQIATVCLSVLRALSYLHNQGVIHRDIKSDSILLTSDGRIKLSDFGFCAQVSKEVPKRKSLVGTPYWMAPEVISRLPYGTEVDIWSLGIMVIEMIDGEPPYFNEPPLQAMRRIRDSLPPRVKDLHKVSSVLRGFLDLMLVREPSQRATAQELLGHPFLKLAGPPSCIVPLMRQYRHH
Sequence of Sphingosine kinase 2 (Homo sapiens) (Q9NRA0 whole entry): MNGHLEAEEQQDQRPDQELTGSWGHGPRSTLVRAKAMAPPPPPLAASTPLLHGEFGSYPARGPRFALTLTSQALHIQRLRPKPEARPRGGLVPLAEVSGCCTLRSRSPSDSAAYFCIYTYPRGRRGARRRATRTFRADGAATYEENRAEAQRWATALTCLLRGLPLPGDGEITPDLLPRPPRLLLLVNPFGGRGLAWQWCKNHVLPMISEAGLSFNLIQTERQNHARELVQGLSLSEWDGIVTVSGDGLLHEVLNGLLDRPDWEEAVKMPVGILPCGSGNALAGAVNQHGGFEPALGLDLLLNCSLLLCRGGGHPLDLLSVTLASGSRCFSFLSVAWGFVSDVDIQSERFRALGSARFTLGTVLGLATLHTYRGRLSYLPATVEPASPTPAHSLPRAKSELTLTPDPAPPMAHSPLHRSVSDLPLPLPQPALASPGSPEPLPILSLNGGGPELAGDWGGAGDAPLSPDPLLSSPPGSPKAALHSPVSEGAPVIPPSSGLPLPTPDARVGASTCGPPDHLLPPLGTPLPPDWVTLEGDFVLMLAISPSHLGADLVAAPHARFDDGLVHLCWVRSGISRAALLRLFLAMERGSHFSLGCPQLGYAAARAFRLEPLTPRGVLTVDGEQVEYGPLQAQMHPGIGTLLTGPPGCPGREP
Sequence of Ephrin type-B receptor 3 (Homo sapiens) (P54753 whole entry, the tested form may be a part): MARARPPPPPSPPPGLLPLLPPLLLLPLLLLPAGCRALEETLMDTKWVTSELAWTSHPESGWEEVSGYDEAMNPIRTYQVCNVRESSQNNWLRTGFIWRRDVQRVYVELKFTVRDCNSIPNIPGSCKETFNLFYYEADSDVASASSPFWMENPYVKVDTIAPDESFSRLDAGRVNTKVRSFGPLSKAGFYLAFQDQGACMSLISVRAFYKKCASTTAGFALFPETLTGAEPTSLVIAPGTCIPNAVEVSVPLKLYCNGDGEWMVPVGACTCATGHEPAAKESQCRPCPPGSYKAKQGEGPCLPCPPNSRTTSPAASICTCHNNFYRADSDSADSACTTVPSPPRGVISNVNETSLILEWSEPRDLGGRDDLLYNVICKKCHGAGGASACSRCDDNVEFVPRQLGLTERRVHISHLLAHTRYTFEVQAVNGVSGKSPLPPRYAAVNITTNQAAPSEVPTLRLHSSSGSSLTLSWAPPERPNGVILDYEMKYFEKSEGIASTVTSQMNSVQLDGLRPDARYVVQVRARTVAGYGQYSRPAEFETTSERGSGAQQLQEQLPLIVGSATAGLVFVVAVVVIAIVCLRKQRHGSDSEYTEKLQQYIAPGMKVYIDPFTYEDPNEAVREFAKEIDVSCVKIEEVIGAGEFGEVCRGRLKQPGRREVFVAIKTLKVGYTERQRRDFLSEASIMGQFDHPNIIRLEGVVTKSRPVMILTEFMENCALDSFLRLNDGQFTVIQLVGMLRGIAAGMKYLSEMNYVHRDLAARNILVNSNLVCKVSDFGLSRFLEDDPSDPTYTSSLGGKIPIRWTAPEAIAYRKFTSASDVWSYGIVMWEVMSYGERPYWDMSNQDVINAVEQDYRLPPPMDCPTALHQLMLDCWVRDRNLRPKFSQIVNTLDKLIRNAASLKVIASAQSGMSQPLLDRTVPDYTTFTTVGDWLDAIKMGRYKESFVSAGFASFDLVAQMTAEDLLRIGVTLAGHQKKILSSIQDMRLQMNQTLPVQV
Sequence of Casein kinase I isoform delta (Homo sapiens) (P48730 whole entry, looked up, the tested form may be a part, canonical isoform): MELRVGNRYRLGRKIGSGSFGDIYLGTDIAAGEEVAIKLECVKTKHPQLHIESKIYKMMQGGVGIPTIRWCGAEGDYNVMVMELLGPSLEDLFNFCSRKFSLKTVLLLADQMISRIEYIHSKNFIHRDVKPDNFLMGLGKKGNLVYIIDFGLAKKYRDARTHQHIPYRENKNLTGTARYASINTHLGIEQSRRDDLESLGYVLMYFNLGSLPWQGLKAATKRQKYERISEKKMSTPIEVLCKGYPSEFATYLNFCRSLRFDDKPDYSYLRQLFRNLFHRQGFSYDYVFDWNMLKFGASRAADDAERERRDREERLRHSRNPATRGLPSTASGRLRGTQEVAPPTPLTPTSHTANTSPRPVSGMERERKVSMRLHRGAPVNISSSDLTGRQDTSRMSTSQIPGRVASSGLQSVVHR
Sequence of Maternal embryonic leucine zipper kinase (Homo sapiens) (Q14680 whole entry, looked up, the tested form may be a part): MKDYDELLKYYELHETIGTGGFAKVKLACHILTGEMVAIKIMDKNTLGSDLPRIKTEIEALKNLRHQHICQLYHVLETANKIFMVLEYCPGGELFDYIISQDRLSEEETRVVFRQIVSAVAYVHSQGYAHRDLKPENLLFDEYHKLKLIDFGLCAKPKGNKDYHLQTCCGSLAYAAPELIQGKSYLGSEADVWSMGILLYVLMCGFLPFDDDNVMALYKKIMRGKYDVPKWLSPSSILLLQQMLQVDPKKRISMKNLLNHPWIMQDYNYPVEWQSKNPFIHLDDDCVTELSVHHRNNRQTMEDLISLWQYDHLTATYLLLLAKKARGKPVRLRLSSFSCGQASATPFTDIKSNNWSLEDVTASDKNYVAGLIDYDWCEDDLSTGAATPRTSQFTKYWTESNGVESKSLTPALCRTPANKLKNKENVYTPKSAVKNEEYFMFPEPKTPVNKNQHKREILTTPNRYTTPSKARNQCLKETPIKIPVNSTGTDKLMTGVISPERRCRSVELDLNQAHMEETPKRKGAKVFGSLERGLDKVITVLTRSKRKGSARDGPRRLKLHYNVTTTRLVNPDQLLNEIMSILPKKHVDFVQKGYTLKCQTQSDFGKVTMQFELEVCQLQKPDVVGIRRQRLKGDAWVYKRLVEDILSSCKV
Sequence of Vascular endothelial growth factor receptor 1 (Homo sapiens) (P17948 whole entry, the tested form may be a part): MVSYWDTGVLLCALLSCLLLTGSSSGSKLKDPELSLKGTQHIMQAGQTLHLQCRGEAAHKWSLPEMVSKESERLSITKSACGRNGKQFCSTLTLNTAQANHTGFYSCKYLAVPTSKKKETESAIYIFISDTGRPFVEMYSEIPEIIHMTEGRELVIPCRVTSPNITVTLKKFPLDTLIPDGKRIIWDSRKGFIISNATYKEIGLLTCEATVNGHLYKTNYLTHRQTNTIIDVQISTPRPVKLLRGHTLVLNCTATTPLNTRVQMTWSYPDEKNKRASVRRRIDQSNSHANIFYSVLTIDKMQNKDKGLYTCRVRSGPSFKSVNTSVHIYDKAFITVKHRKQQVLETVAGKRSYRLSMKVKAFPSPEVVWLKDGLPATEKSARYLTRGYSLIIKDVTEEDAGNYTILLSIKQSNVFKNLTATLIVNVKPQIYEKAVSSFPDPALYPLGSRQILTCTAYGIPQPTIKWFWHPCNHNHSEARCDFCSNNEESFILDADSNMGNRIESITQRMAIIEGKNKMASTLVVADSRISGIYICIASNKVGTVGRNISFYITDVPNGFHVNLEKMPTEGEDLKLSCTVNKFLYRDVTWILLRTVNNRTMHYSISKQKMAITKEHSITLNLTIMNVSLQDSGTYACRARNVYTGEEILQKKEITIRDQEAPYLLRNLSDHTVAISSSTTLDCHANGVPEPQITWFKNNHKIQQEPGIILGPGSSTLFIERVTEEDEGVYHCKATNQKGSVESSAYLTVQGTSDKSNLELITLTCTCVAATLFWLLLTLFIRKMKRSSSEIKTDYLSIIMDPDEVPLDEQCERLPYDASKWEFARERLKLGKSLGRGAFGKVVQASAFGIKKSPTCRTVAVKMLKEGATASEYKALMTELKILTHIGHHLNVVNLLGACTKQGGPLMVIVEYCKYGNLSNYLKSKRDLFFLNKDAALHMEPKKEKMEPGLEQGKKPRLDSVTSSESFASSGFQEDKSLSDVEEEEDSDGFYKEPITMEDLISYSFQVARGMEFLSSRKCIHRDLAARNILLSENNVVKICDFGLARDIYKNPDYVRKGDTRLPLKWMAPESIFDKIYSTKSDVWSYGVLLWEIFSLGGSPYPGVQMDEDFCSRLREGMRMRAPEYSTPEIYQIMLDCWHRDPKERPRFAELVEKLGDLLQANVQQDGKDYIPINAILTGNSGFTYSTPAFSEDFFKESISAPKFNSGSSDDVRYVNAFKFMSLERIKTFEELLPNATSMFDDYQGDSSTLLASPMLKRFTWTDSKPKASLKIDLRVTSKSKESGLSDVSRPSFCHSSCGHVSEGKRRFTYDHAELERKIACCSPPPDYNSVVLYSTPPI

COc1ccc(-c2ccc3c(N4CCOCC4)nc(N4C[C@@H](C)O[C@@H](C)C4)nc3n2)cc1CO [Ku-0063794]
inhibition (MEF): Active | Activity [1]: 78% | inhibition (mTORC1 (Homo sapiens) [2]): Dose-Dependent Effect | Activity [3]: 81% | Activity [4]: 78% | Activity [5]: 119% | Activity [6]: 92% | Activity [7]: 72% | Activity [8]: 101% | Activity [9]: 112% | Activity [10]: 87% | inhibition (HEK293): inactive | inhibition (mTORC2 (Homo sapiens) [11]): Dose-Dependent Effect | inhibition (mTORC2 (Homo sapiens) [12]): Active | inhibition (mTORC1 (Homo sapiens) [13]): Active | inhibition (mTORC2 (Homo sapiens) [14]): Dose-Dependent Effect | Activity [15]: 85%
